According to ChEMBL document CHEMBL3297654, “Synthesis, antimicrobial and cytotoxic activities, and structure-activity relationships of gypsogenin derivatives against human cancer cells” (Eur J Med Chem, 2014):
Values after ≈ are worked out from the molar mass of the structure shown. Active and inactive are the calls of the source. The rule behind the calls is not given here.

Tests used:
[1] = system: HeLa; test: Antiproliferative activity against human HeLa cells after 24 and 72 hrs by MTT assay; format: functional, cell-based
Method in brief: (§1)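 ATCC human cell lines are kept in RPMI, DMEM or McCoy's 5A with 10–15% heat-inactivated FCS at 37 °C and 5% CO2. They are seeded at 1×10^4–1×10^5 cells/mL in 48-well plates and exposed to 0.5, 10, 20 or 40 µM. Viability is read by MTT (590 nm) at 24 and 72 h. Growth is expressed relative to untreated cells and IC50 is fitted, in triplicate.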

[2] = system: Candida albicans; test: Antimicrobial activity against Candida albicans ATCC 10231 assessed as zone of inhibition at 30 uL for 24 hrs at 30 degC by disk diffusion test; format: functional, organism-based
Method in brief: (§2)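 Agar well diffusion on Mueller Hinton agar seeded with 0.1 mL broth culture (18–24 h), adjusted to 0.5 McFarland (about 1×10^8 bacteria or 1×10^6 yeast cells/mL). A 6 mm well is filled with 30 µL of compound from a fresh 1000 µg/mL DMSO stock. Plates are held at 30 °C for 24 h and inhibition zone diameter is read in mm.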

[3] = system: Proteus vulgaris; test: Antimicrobial activity against Proteus vulgaris ATCC 33420 assessed as zone of inhibition at 30 uL for 24 hrs at 37 degC by disk diffusion test; format: functional, organism-based
Method in brief: (§3)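 Compound (30 µL of a fresh 1000 µg/mL DMSO stock) goes into a 6 mm well cut in Mueller Hinton agar inoculated with 0.1 mL broth culture adjusted to 0.5 McFarland (about 1×10^8 cells/mL). Plates are incubated 24 h at 37 °C, then zone of inhibition diameter is measured in mm.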

[4] = system: Candida tropicalis; test: Antimicrobial activity against Candida tropicalis assessed as zone of inhibition at 30 uL for 24 hrs at 30 degC by disk diffusion test; format: functional, organism-based; method in brief: as §2
[5] = system: Staphylococcus epidermidis; test: Antimicrobial activity against Staphylococcus epidermidis ATCC 12228 assessed as zone of inhibition at 30 uL for 24 hrs at 37 degC by disk diffusion test; format: functional, organism-based; method in brief: as §3
[6] = Antiproliferative activity against human Saos2 cells after 24 and 72 hrs by MTT assay; format: functional, cell-based; conditions: SAOS-2; method in brief: as §1
[7] = system: SAOS-2; test: Induction of necrosis in human Saos2 cells at 20 uM after 48 hrs by Hoechst 33258/propidium iodide staining based […] microscopic analysis; format: functional
Method in brief: (§4)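 Cells in 48-well plates treated with 0.5, 10, 20 or 40 µM for 24 and 48 h. Values are read at 48 h, 20 µM for test agents and 0.5 µM for controls. Staining is Hoechst 33258/propidium iodide double staining with fluorescence microscopy. Blue nuclei are viable or early-to-mid apoptotic, and pink nuclei are late apoptotic or necrotic. Apoptosis and necrosis are scored from chromatin condensation as % of cells. Cells are grown at 37 °C in 5% CO2 in RPMI, DMEM or McCoy's 5A with 10–15% heat-inactivated FCS.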

[8] = system: Bacillus thuringiensis; test: Antimicrobial activity against Bacillus thuringiensis assessed as zone of inhibition at 30 uL for 24 hrs at 30 degC by disk diffusion test; format: functional; method in brief: as §2
[9] = system: Bacillus cereus; test: Antimicrobial activity against Bacillus cereus ATCC 11778 for 24 hrs by microdillution method; format: functional
Method in brief: (§5)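 Broth microdilution. Compound is dissolved in DMSO (2 mg/mL) and diluted in Mueller Hinton broth as two-fold serial dilutions from 256 to 0.125 µg/mL. Bacteria are pre-grown in nutrient broth at 30 °C, and the final inoculum is about 10^6 cfu/mL. Tests are incubated 37 °C for 24 h. MIC is the lowest concentration giving complete inhibition. Streptomycin is the positive control.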

[10] = system: HL-60; test: Induction of apoptosis in human HL60 cells at 20 uM after 48 hrs by Hoechst 33258/propidium iodide staining based phase contrast microscopic analysis; format: functional; method in brief: as §4
[11] = system: HL-60; test: Induction of necrosis in human HL60 cells at 20 uM after 48 hrs by Hoechst 33258/propidium iodide staining based phase contrast microscopic analysis; format: functional; method in brief: as §4
[12] = system: Nakaseomyces glabratus; test: Antimicrobial activity against Candida glabrata assessed as zone of inhibition at 30 uL for 24 hrs at 30 degC by disk diffusion test; format: functional, organism-based; method in brief: as §2
[13] = system: HeLa; test: Induction of apoptosis in human HeLa cells at 20 uM after 48 hrs by Hoechst 33258/propidium iodide staining based phase contrast microscopic analysis; format: functional; method in brief: as §4
[14] = system: MCF7; test: Induction of apoptosis in human MCF7 cells at 20 uM after 48 hrs by Hoechst 33258/propidium iodide staining based phase contrast microscopic analysis; format: functional; method in brief: as §4
[15] = system: MCF7; test: Induction of necrosis in human MCF7 cells at 20 uM after 48 hrs by Hoechst 33258/propidium iodide staining based phase contrast microscopic analysis; format: functional; method in brief: as §4
[16] = system: HT-29; test: Induction of necrosis in human HT-29 cells at 20 uM after 48 hrs by Hoechst 33258/propidium iodide staining based phase contrast microscopic analysis; format: functional; method in brief: as §4
[17] = system: Salmonella typhimurium; test: Antimicrobial activity against Salmonella typhimurium ATCC 14028 assessed as zone of inhibition at 30 uL for 24 hrs at 37 degC by disk diffusion test; format: functional, organism-based; conditions: Salmonella enterica subsp. enterica serovar Typhimurium; method in brief: as §3
[18] = system: Cyberlindnera jadinii; test: Antimicrobial activity against Candida utilis ATCC 9950 assessed as zone of inhibition at 30 uL for 24 hrs at 30 degC by disk diffusion test; format: functional, organism-based; method in brief: as §2
[19] = system: Enterococcus faecalis; test: Antimicrobial activity against Enterococcus faecalis ATCC 29212 assessed as zone of inhibition at 30 uL for 24 hrs at 37 degC by disk diffusion test; format: functional, organism-based; method in brief: as §3
[20] = system: Caco-2; test: Induction of necrosis in human Caco2 cells at 20 uM after 48 hrs by Hoechst 33258/propidium iodide staining based phase contrast microscopic analysis; format: functional; method in brief: as §4
[21] = system: Micrococcus luteus; test: Antimicrobial activity against Micrococcus luteus ATCC 9341 assessed as zone of inhibition at 30 uL for 24 hrs at 30 degC by disk diffusion test; format: functional, organism-based; method in brief: as §2
[22] = system: MCF7; test: Antiproliferative activity against human MCF7 cells after 24 and 72 hrs by MTT assay; format: functional, cell-based; method in brief: as §1
[23] = system: HL-60; test: Antiproliferative activity against human HL60 cells after 24 and 72 hrs by MTT assay; format: functional, cell-based; method in brief: as §1
[24] = system: Bacillus subtilis; test: Antimicrobial activity against Bacillus subtilis ATCC 6633 for 24 hrs by microdillution method; format: functional; method in brief: as §5
[25] = system: Bacillus thuringiensis; test: Antimicrobial activity against Bacillus thuringiensis for 24 hrs by microdillution method; format: functional; method in brief: as §5
[26] = system: Bacillus subtilis; test: Antimicrobial activity against Bacillus subtilis ATCC 6633 assessed as zone of inhibition at 30 uL for 24 hrs at 30 degC by disk diffusion test; format: functional; method in brief: as §2
[27] = system: Pseudomonas aeruginosa; test: Antimicrobial activity against Pseudomonas aeruginosa ATCC 35032 assessed as zone of inhibition at 30 uL for 24 hrs at 37 degC by disk diffusion test; format: functional, organism-based; method in brief: as §3
[28] = system: HT-29; test: Antiproliferative activity against human HT-29 cells after 24 and 72 hrs by MTT assay; format: functional, cell-based; method in brief: as §1
[29] = system: Staphylococcus aureus; test: Antimicrobial activity against Staphylococcus aureus ATCC 25923 assessed as zone of inhibition at 30 uL for 24 hrs at 37 degC by disk diffusion test; format: functional, organism-based; method in brief: as §3
[30] = system: HeLa; test: Induction of necrosis in human HeLa cells at 20 uM after 48 hrs by Hoechst 33258/propidium iodide staining based phase contrast microscopic analysis; format: functional; method in brief: as §4
[31] = system: Caco-2; test: Antiproliferative activity against human Caco2 cells after 24 and 72 hrs by MTT assay; format: functional, cell-based; method in brief: as §1
[32] = system: Caco-2; test: Induction of apoptosis in human Caco2 cells at 20 uM after 48 hrs by Hoechst 33258/propidium iodide staining based phase contrast microscopic analysis; format: functional; method in brief: as §4
[33] = system: SAOS-2; test: Induction of apoptosis in human Saos2 cells at 20 uM after 48 hrs by Hoechst 33258/propidium iodide staining based phase contrast microscopic analysis; format: functional; method in brief: as §4
[34] = system: Bacillus cereus; test: Antimicrobial activity against Bacillus cereus ATCC 11778 assessed as zone of inhibition at 30 uL for 24 hrs at 30 degC by disk diffusion test; format: functional; method in brief: as §2
[35] = system: Saccharomyces cerevisiae; test: Antimicrobial activity against Saccharomyces cerevisiae ATCC 9763 assessed as zone of inhibition at 30 uL for 24 hrs at 30 degC by disk diffusion test; format: functional, organism-based; method in brief: as §2
[36] = system: Klebsiella pneumoniae; test: Antimicrobial activity against Klebsiella pneumoniae ATCC 13882 assessed as zone of inhibition at 30 uL for 24 hrs at 37 degC by disk diffusion test; format: functional, organism-based; method in brief: as §3
[37] = system: HT-29; test: Induction of apoptosis in human HT-29 cells at 20 uM after 48 hrs by Hoechst 33258/propidium iodide staining based phase contrast microscopic analysis; format: functional; method in brief: as §4
[38] = system: Escherichia coli; test: Antimicrobial activity against Escherichia coli ATCC 25922 assessed as zone of inhibition at 30 uL for 24 hrs at 37 degC by disk diffusion test; format: functional, organism-based; method in brief: as §3

SMILES	IC50 [1] [µM]	diameter of the inhibition zone (DIZ) [2]	diameter of the inhibition zone (DIZ) [3]	diameter of the inhibition zone (DIZ) [4]	diameter of the inhibition zone (DIZ) [5]	IC50 [6] [µM]	Activity [7] [%]	diameter of the inhibition zone (DIZ) [8]	Activity [10] [%]	Activity [11] [%]	diameter of the inhibition zone (DIZ) [12]	Activity [13] [%]	Activity [14] [%]	Activity [15] [%]	Activity [16] [%]	diameter of the inhibition zone (DIZ) [17]	diameter of the inhibition zone (DIZ) [18]	diameter of the inhibition zone (DIZ) [19]	Activity [20] [%]	diameter of the inhibition zone (DIZ) [21]	further results
CC1(C)CC[C@]2(C(=O)OCc3ccccc3)CC[C@]3(C)C(=CC[C@@H]4[C@@]5(C)CC[C@H](O)[C@@](C)(/C=N/O)[C@@H]5CC[C@]43C)[C@@H]2C1	28.9	inactive	inactive	inactive	inactive	10.3	23	inactive	8	41	inactive	11	12	54	29	inactive	inactive	inactive	32	inactive	MIC [9]: inactive; IC50 [22]: 6.67 µM; IC50 [23]: 10.6 µM; MIC [24]: inactive; MIC [25]: inactive; diameter of the inhibition zone (DIZ) [26]: inactive; diameter of the inhibition zone (DIZ) [27]: inactive; IC50 [28]: 8.01 µM; diameter of the inhibition zone (DIZ) [29]: inactive; Activity [30]: 32%; IC50 [31]: 16.1 µM; Activity [32]: 11%; Activity [33]: 9%; diameter of the inhibition zone (DIZ) [34]: inactive; diameter of the inhibition zone (DIZ) [35]: inactive; diameter of the inhibition zone (DIZ) [36]: inactive; Activity [37]: 12%; diameter of the inhibition zone (DIZ) [38]: inactive
CC(=O)O[C@H]1CC[C@]2(C)[C@H]3CC=C4[C@@H]5CC(C)(C)CC[C@]5(C(=O)O)CC[C@@]4(C)[C@]3(C)CC[C@H]2[C@]1(C)C=O	35	inactive	inactive	inactive	inactive	8.24	44	10 mm	8	25	inactive	4	5	29	20	inactive	inactive	inactive	55	inactive	MIC ([9]; ATCC 11778, 24 h): 128 µg/mL (≈ 250 µM); IC50 [22]: 20.5 µM; IC50 [23]: 10.8 µM; MIC ([24]; ATCC 6633, 24 h): 64 µg/mL (≈ 125 µM); MIC [25]: 128 µg/mL (≈ 250 µM); diameter of the inhibition zone (DIZ) [26]: 11 mm; diameter of the inhibition zone (DIZ) [27]: inactive; IC50 [28]: 11.1 µM; diameter of the inhibition zone (DIZ) [29]: inactive; Activity [30]: 33%; IC50 [31]: 17.4 µM; Activity [32]: 3%; Activity [33]: 3%; diameter of the inhibition zone (DIZ) [34]: 9 mm; diameter of the inhibition zone (DIZ) [35]: inactive; diameter of the inhibition zone (DIZ) [36]: inactive; Activity [37]: 0.8%; diameter of the inhibition zone (DIZ) [38]: inactive
CC(=O)O[C@H]1CC[C@]2(C)[C@H]3CC=C4[C@@H]5CC(C)(C)CC[C@]5(C(=O)O)CC[C@@]4(C)[C@]3(C)CC[C@H]2[C@]1(C)/C=N\O	116	inactive	inactive	inactive	inactive	8.95	46	12 mm	6	52	inactive	0	5	55	28	inactive	inactive	inactive	17	inactive	MIC ([9]; ATCC 11778, 24 h): 64 µg/mL (≈ 121 µM); IC50 [22]: 10.8 µM; IC50 [23]: 5.98 µM; MIC ([24]; ATCC 6633, 24 h): 32 µg/mL (≈ 60.6 µM); MIC [25]: 64 µg/mL (≈ 121 µM); diameter of the inhibition zone (DIZ) [26]: 13 mm; diameter of the inhibition zone (DIZ) [27]: inactive; IC50 [28]: 6.71 µM; diameter of the inhibition zone (DIZ) [29]: inactive; Activity [30]: 64%; IC50 [31]: 28.2 µM; Activity [32]: 0%; Activity [33]: 1%; diameter of the inhibition zone (DIZ) [34]: 12 mm; diameter of the inhibition zone (DIZ) [35]: inactive; diameter of the inhibition zone (DIZ) [36]: inactive; Activity [37]: 0.6%; diameter of the inhibition zone (DIZ) [38]: inactive
